Measurements published in the EternaBench riboswitch data.

Tested on: MS2 coat protein
Assay: apparent Kd, MS2 coat protein; higher = weaker binding; RNA-MaP array; FMN 200 µM where present
In short: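 The titrant was SNAP-549-labelled MS2 coat protein, run from 0.7 or 1.5 nM in doubling steps to 3 µM. It was applied to designs transcribed by stalled E. coli RNA polymerase on Illumina sequencing-chip clusters, without ligand first and then with constant ligand, in 100 mM Tris-HCl pH 7.5, 80 mM KCl, 4 mM MgCl2, BSA, DTT, yeast tRNA and Tween-20. The apparent Kd is the median of filtered per-cluster binding-curve fits, with green signal normalised to red-channel RNA signal and control-cluster median Fmax.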

[1] = designed as: OFF switch for flavin mononucleotide, no ligand
[2] = ligand present: flavin mononucleotide, designed as: OFF switch for flavin mononucleotide
[3] = designed as: ON switch for flavin mononucleotide, no ligand
[4] = ligand present: flavin mononucleotide, designed as: ON switch for flavin mononucleotide

Row | Sequence | apparent Kd [1] [nM] | apparent Kd [2] [nM] | apparent Kd [3] [nM] | apparent Kd [4] [nM]
1 | ACUGUUUGAUUCCUCUUAUACAUGAGGAUCACCCAUGUUAUCGAGGAUAUGCAUUAGAGUGUUUAGCAGAAGGCGAUGUAGUUG | 7.56 | 19.1 |  | 
2 | AACGUGUGAGGAUAUGCCGUGCCCUUCCGGAAGGAGCGGGUGCAGAAGGCACAUGAGGAUCACCCAUGUCGGCA | 33.9 | 49.8 |  | 
3 | GACUUGGCUACAUGAGGAUCACCCAUGUUUGACUGGAUCGAUUAGGAUAUAGUGAUAUGCAACAAUUAGAAGGGAUGUUUACGG |  |  | 52.9 | 42.2
4 | CCUAAGGACACAGGAUAUAGCGCGGUGGCUGGGCUCCAACGGCGAGCGACGCUAGAAGGGUGACCACAUGAGGAUCACCCAUGU |  |  | 517 | 122
5 | AUUUAUGGCCAGAAGGACAUGAGGAUCACCCAUGUAGGAUAUGGACGAUUUUGCCCGGCGGUUCGUUUAGGAAGCACCGGUGGU |  |  | 11.5 | 7.11
6 | UGGUGAAAUGUAGGAUAUGGAAAUAAAUUUUAACCAGAAGGACAUGAGGAUCACCCAUGUGAUAGAGAAUUAAUAAUAUCUCCU | 18.6 | 29.9 |  | 
7 | AUUUGACACGUAGGAUAUCGCUCAAAUUUAACACGAGAAGGACGAACAUGAGGAUCACCCAUGUAACAUGGUGUAGUUUAUUUG | 62.7 | 88.1 |  | 
8 | AGCUACGUUUCGUAGCAGCUAGGUGAGGAUAUCCUUAACAUGAGGAUCACCCAUGUUUAGCCAUGGGAGAAGGCGCCUAGAAAG |  |  | 259 | 21.5
9 | UGCUGGUGACAGCAUCCAUCAAAACAUGAGGAUCACCCAUGUAGAAGGCUGUACGGUUACCGUACAGAGGAUAUACAAUGAUGU | 13.2 | 23.6 |  | 
10 | AAAAUACAUGAGGAUCACCCAUGUUAGGAUAUCCAAGGUCUAACCCUCAGGGUUAGACGGAGAAGGGAUGUGGU | 60.8 | 61.6 |  | 
11 | UAAAAGACUAGCUGGUAUCUCCACAUGAGGAUCACCCAUGUCUAGGAUAUGAGCAGCAAAGCUGCUUAGAAGGAGACGCUAGUC | 7.67 | 8.83 |  | 
12 | AAAAACUGAGGAUAUACGAAAAAAAAAAAAAAAAAAAAAAAACAUGAGGAUCACCCAUGUAGAAGGCAGAAAAA | 50.4 | 38 |  | 
13 | AUUCCUUGUGUUAGGAUAUGUCACUACCGUAUGCGACAGAAGGAACAUGAGGAUCACCCAUGUGAGUUAGCCGA | 87.5 | 24.1 |  | 
14 | ACAAAGUGAGGAUAUGCUUUUAUUUAUUAUUAUUAUUAUUUGCAGAAGGCACAUGAGGAUCACCCAUGUAAGAA | 32.9 | 25.5 |  | 
15 | UUUAUGAAGAUUCGUCAAUACAGUUAGGAUAUGAGAGACAUGAGGAUCACCCAUGUGCAUGUUGAUUAGAAGGAACAAUUAUCU | 19.1 | 16.9 |  | 
16 | GCACGGCAUGUAGGAUAUCGAGCGCCGGGCGCUCGAGAAGGACAUGAGGAUCACCCAUGUGCUCACAGUGAGUGAGUGCUGUGC | 19.6 | 37.4 |  | 
17 | UGCUAGGAUGGGUCUAAUGGACCUCAGGAUAUGCUUGUACAUGAGGAUCACCCAUGUAACAUUGUGCAGAAGGGAGGAUCCACG |  |  | 8.45 | 4.93
18 | GGGUACUUCGGAGGAUAUCAUGUAAAUACAUGAGGAUCACCCAUGUCGAUGGAGACAUCGGAGAUUGAGAAGGCCGAUGUACCG |  |  | 171 | 9.34
19 | GUUAAUUUCGAAGGAUAUGGAUACAUGAGGAUCACCCAUGUAUAAAAUGAGAUCUAUUAUAUGAUCCAGAAGGUCGUUUUUUAU | 36.5 | 69.6 |  | 
20 | AAAAGCAAAGGAUAUACAUGAGGAUCACCCAUGUAAAAAAGAAAAGAGUAUAUGGCAUGUAGAAGGUUGCGUGG | 34.5 | 49.8 |  | 
21 | GAGGUACGAGGAUAUACAUAGAUACAGACACAUGUUCAAGUACAUGAGGAUCACCCAUGUAGAAGGCGUAUAUC | 30.1 | 44.9 |  | 
22 | GGCUACGUUUCGUAGCAGUGUCAUCGAGAAGGCCCUGACAUGAGGAUCACCCAUGUUGUUACAUGGGAGGAUAUCGAUGAUACU |  |  | 13.3 | 5.12
23 | AUUUAACAUGAGGAUCACCCAUGUGAGGAUAUGUCCAUAUUCGGCAAAUCGGAUAUGGACAGAAGGCACACCGG | 105 | 194 |  | 
24 | GGAGCAUAUGUCAGGAUAUCGUGGUCGAUAGAUCACGAGAAGGGACAUGAGGAUCACCCAUGUCAGUCCGCUCC | 14.3 | 20.7 |  | 
25 | GGUGCGUUUGUGAGGAUAUGCUGGUCCUUGGAUCUGCAGAAGGCACAUGAGGAUCACCCAUGUGGUGUCGUACC | 293 | 36.5 |  | 
26 | GCCUUAUCCGUCAGGAUAUACAUUUUUUAGUUGUUGUAGAAGGGACAUGAGGAUCACCCAUGUACAUUACAUUG | 21.1 | 21.8 |  | 
27 | UAAUAAAGCAGUGUAUUAAGAUCACAUGAGGAUCACCCAUGUAAGGAUAUGAGCAGAAAAUCUGCUCAGAAGGUACGAACACUG | 9.51 | 32.4 |  | 
28 | UUAAUUAAUUAAUUAUACAUGAGGAUCACCCAUGUAAGUGAUCAGGAUAUCAGCUCGAAUAGAGCUGAGAAGGGAUACAUGAAU |  |  | 144 | 118

Row | Sequence | apparent Kd [1] [nM] | apparent Kd [2] [nM] | apparent Kd [3] [nM] | apparent Kd [4] [nM]
29 | AAGCGAGGGACAGGAUAUGCGGCGGAACUCGCCGCAGAAGGGUCGACAUGAGGAUCACCCAUGUCCUUACGCUCCAAGUAGAGG |  |  | 181 | 451
30 | UCCAGGCGAGGAUAUACUUAGAUUUUUUCGUUUAGUCUCGAACAUGAGGAUCACCCAUGUAGAAGGUGCUUCAC | 45.6 | 42 |  | 
31 | GUCUCAGCUGAGGAUAUUAUCUGGCUCGACCGAUAAGAAGGCAGUACAUGAGGAUCACCCAUGUGGUUCGUUCG | 37.6 | 84.9 |  | 
32 | GAUAAACAUGAGGAUCACCCAUGUCAGGAUAUGCGCUAGCUAGCUAGCUAGCUAGCUAGCAGAAGGGACACUAC | 19.5 | 35 |  | 
33 | GGGCAAUUAGGAUAUACAUGAGGAUCACCCAUGUGGAAGCCCGGACAGGUAAUCCACUGUAGAAGGGAUUGCGG | 14.8 | 15 |  | 
34 | ACAUUGCGAGGAUAUACAUGAGGAUCACCCAUGUGGUAGUGGAUACGGUAGGGCUAGUGUAGAAGGUGUCAUGG | 128 | 103 |  | 
35 | UGCGUGUUAGGAUAUCCGCCAAAGACCGACGGUGGAACGCAGGAGAAGGAACAUGAGGAUCACCCAUGUGGGAA | 88.1 | 34.3 |  | 
36 | CUUUUGUGAGGAUAUCAGUAGUAAAAAAUUAAAAUUACUACUGAGAAGGCACAUGAGGAUCACCCAUGUUCCUC | 40.1 | 284 |  | 
37 | UUUACAUGAGGAUCACCCAUGUCUUGCAAGAUGAGUUCUGGUGAGGAUAUACAUGGUAAAGAACUGUAGAAGGCACUGGGUACA |  |  | 432 | 430
38 | UGAUCGAGAGAUCUUAGAUUCUGGUAGGAUAUACAUUUAAAACGCUUUACAUGAGGAUCACCCAUGUAGAAGGACUAGAGUCUA | 6.68 | 7.5 |  | 
39 | UUGGCAACGUAGAAGGGUGACAUGAGGAUCACCCAUGUGCCGAUAUAUCUCGAGAUAUGUCGGCCACAGGAUAUACGUGCCAUC |  |  | 35.9 | 35.2
40 | UUCUUCAGGUCAGGAUAUGCACAAGUUCAACGAGCAGAAGGGACAUGAGGAUCACCCAUGUAAAGGGCACCGGCUAACGUUCGA | 258 | 182 |  | 
41 | GCUAGUAUUGCAGGAUAUUGAGAUUAAUUAAGGCAAGAAGGGCAUUACAUGAGGAUCACCCAUGUUUUCCUUAGUCAUACUAGC | 7.12 | 7.4 |  | 
42 | CUUCGACAUGAGGAUCACCCAUGUCAGGAUAUUGUGUAUCGGGUGUUGGACGGAUAGGCAAGAAGGGAUGUGUG | 34.7 | 30.1 |  | 
43 | AAUCGGGAGCAGAAGGCAUGUCAUAAAACAUGAGGAUCACCCAUGUAGUUAAGGCGAAAGCCGCAUGAGGAUAUGCUCCCGUAA |  |  | 5.61 | 4.69
44 | AUGCCGUGCAGAGCGCGACGGCGUACAUGAGGAUCACCCAUGUAGGAUAUACUACACAAAGUGUAGUAGAAGGACGUGCGACUG | 30.6 | 33.4 |  | 
45 | AUUAUAUAGUAAGGAUAUAGAUUAUUAUUUUAACAUGAGGAUCACCCAUGUAGCCUUAUGUAUAACUAGAAGGUACAUUUAUUA | 47.8 | 50.5 |  | 
46 | AACAAACAUGAGGAUCACCCAUGUCAGGAUAUGGCGGCUAGUGUGCCACCGUACACUACCAGAAGGGACUGGGU | 212 | 151 |  | 
47 | AAGUAGAUCCGAGGAUAUACAAACCGGAAACGGUACAUGAGGAUCACCCAUGUAGAAGGCGGAUCUACAGGUACUAAAGUACCA | 5.33 | 8.68 |  | 
48 | GGGUACAUCGGAGGAUAUGAUGUAAAUACAUGAGGAUCACCCAUGUCGAUGGAGACAUCGGAGAUUGAGAAGGCCGAUGUACCG |  |  | 88.2 | 32.2
49 | UUUUAACAUGAGGAUCACCCAUGUGAGGAUAUCGAAAUUUAUAUUUAUAUUUAUAAUACGAGAAGGCACAUUUU | 80.3 | 93.6 |  | 
50 | GAGUGGUGGAGAGGAUAUACAUUGUUAUUCACUGUAGAAGGUUCUAACAUGAGGAUCACCCAUGUAGGACUAUUCCUGUGUUUU |  |  | 13.4 | 10.4
51 | CAGCAAAAGUAGAAGGCAGUACUGAUUCAGUACUGAGGAUAUACAUGAGGAUCACCCAUGUAAUAUAGCUGAAUAAUAUAUUAU | 6.17 | 7.56 |  | 
52 | UUAGAAUUGCAAGGAUAUCUUAUUUAGAUAGUAAGAGAAGGUGCUUUAUAGUUACAUGAGGAUCACCCAUGUAUUUCUUUUUAU |  |  | 23.1 | 19.7
53 | UGGUACUAGGGAGGAUAUGGGAAGAUACAUGAGGAUCACCCAUGUUUAAGAAUGCCGAGAGGCAUCUAGAAGGCCCUAGUACCU |  |  | 877 | 115
54 | GUUUAGUGAGGAUAUGUGGCUUCGAUCGUGCGAGGGCGGCUACAGAAGGCACAUGAGGAUCACCCAUGUUCCUC | 155 | 428 |  | 
55 | GGUCUGAUAUGAGGAUAUGCUCAGGAUAACUGAGCAGAAGGCAUGUGAAAACAUGAGGAUCACCCAUGUGAUCAAUACAGACCA |  |  | 141 | 23.9
